This note sets out measurements from ChEMBL document CHEMBL2169854, “New insight into the central benzodiazepine receptor-ligand interactions: design, synthesis, biological evaluation, and molecular modeling of 3-substituted 6-phenyl-4H-imidazo[1,5-a][1,4]benzodiazepines and related compounds” (J Med Chem, 2011).

The source made the active and inactive calls. The calls are words filed in the database; no cut-off is given here.

Experiment [1] deals with Mus musculus. Description: Myorelaxant activity in mouse assessed as motor coordination measuring number of falls at 10 mg/kg, po measured for 30 seconds after 45 mins of compound administration by rotarod test. It counts as functional, organism-based. Further details: dose 10 mg/kg. In a few lines:
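In mice, falls from the rotating rod were counted for 30 s after dosing. Compound was given orally in 1% CMC and diazepam ip in saline. Results were compared against saline/CMC controls by ANOVA.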
Background: In the rotarod test animals must keep their balance on a rotating rod.

The species entered for another experiment is Rattus norvegicus. Description: Agonist activity at central benzodiazepine receptor in Sprague-Dawley rat cerebrocortical synaptoneurosomes assessed as increase in GABA-induced [36]chloride ion flow after 10 seconds by beta liquid scintillation counting. It counts as functional. In a few lines:
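Cerebral cortex from male Sprague-Dawley rats was homogenised and filtered, and synaptoneurosomes were washed in HEPES pH 7 buffer (145 mM NaCl, 5 mM KCl, 5 mM MgCl2, 1 mM CaCl2, 10 mM glucose). Aliquots of 1.5–2 mg protein were preincubated 10 min at 30 C. Drug was added with 0.2 μCi 36Cl−, uptake was stopped at 10 s, and filter-bound radioactivity was counted by scintillation.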

Experiment [2] has as its system Mus musculus. Kind of experiment: […] activity in mouse assessed as effect on spontaneous motility measuring number of movements on plane board at 10 mg/kg, po after 5 mins by hole-board test relative to CMC-treated control. It counts as functional, organism-based. Details: dose 10 mg/kg. In a few lines:
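Mice dosed orally in 1% CMC were placed singly on a 16-hole board for 5 min. Photocells counted plane movements (spontaneous motility) and hole explorations. Groups of 12–15 mice were compared with CMC controls.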

Regarding `CCOC(=O)c1ncn2c1CN=C(c1ccc(F)cc1)c1cc(F)ccc1-2`, the outcome in the experiment on Mus musculus [1] and in the experiment on Mus musculus [2] was inactive. Besides, the result in the experiment filed under Rattus norvegicus was Active.
